# Columns and labels:
# Format in all cases: functional
# [1] = test system: Mus musculus; experiment: Inhibition of MeAIB(10e-4) uptake by Ehrlich cell at the specified Conc of 0.5 mM expressed as mM/kg of cell water/min
# Outline: (§1)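 ¹⁴C-MeAIB uptake by Ehrlich ascites tumor cells propagated in Swiss white mice and washed in Na⁺-free media. Uptake ran for 1 min at 37 °C in 5% cell suspensions in Na⁺-containing Krebs-Ringer bicarbonate under 5% CO₂–O₂ (pH 7.4). Stopped by ice-cold dilution and centrifugation. ¹⁴C in the medium and in a sulfosalicylic acid cell extract was counted by liquid scintillation. Extracellular water was measured by sucrose.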
# [2] = species: Rattus norvegicus; experiment: Inhibition of threonine (0.5*10e-4) uptake by rat Hepatoma cells(HTC) at the specified Conc of 10 mM expressed as nM/mg of protein/min
# Outline: (§2)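 HTC hepatoma monolayers were grown in Medium 199 (pH 7.4, 26 mM NaHCO₃, antibiotics, 5–8% FBS) under 5% CO₂/95% air and seeded 3–4 days before testing. A 1-min uptake ran in Krebs-Ringer phosphate (pH 7.4, 37 °C), then the cells were washed with ice-cold Na⁺-free choline medium. Cells were extracted with 5% TCA and counted by scintillation. Protein was measured by modified Lowry with SDS and a BSA standard.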
# [3] = test system: Mus musculus; experiment: Inhibition of MeAIB(10e-4) uptake by Ehrlich cell at the specified Conc of 2.5 mM expressed as mM/kg of cell water/min; outline: as §1
# [4] = test system: Mus musculus; experiment: Inhibition of MeAIB(10e-4) uptake by Ehrlich cell at the specified Conc of 10 mM expressed as mM/kg of cell water/min; outline: as §1
# [5] = test system: Mus musculus; experiment: Inhibition of MeAIB(10e-4) uptake by Ehrlich cell at the specified Conc of 0.25 mM expressed as mM/kg of cell water/min; outline: as §1
# [6] = species: Rattus norvegicus; experiment: Inhibition of threonine (0.5*10e-4) uptake by rat Hepatoma cells(HTC) at the specified Conc of 2.5 mM expressed as nM/mg of protein/min; outline: as §2
# [7] = species: Rattus norvegicus; experiment: Inhibition of threonine (0.5*10e-4) uptake by rat Hepatoma cells(HTC) at the specified Conc of 0.5 mM expressed as nM/mg of protein/min; outline: as §2
Structure (SMILES),MeAIB uptake [1],Thr uptake [2],MeAIB uptake [3],MeAIB uptake [4],MeAIB uptake [5],Thr uptake [6],Thr uptake [7]
N[C@]1(C(=O)O)C[C@@H]2CC[C@@H](C2)C1,0.66,3.45,0.64,0.61,0.67,3.52,3.81
CC(O)C(N)C(=O)O (stereo not drawn),–,0.12,–,–,–,–,–

# — ChEMBL document CHEMBL1122321, “Synthesis and transport applications of 3-aminobicyclo[3.2.1] octane-3-carboxylic acids” (1983)
